Experimental data: ChEMBL document CHEMBL1140138, “Novel opioid peptide derived antagonists containing (2S)-2-methyl-3-(2,6-dimethyl-4-carbamoylphenyl)propanoic acid [(2S)-Mdcp]” (J Med Chem, 2008)
Bridge positions count the residues as written; N and C are the ends. Square brackets hold non-standard residues; d marks the D form. Peptide text beside a SMILES is read from it. * marks the point of attachment. Phe(4-NO2) = N[C@@H](Cc1ccc([N+](=O)[O-])cc1)C(=O)O; X1 = Cc1cc(C(N)=O)cc(C)c1C[C@H](C)C(=O)*; Phe(4-F) = N[C@@H](Cc1ccc(F)cc1)C(=O)O; d2Nal = N[C@H](Cc1ccc2ccccc2c1)C(=O)O; Dmt = Cc1cc(O)cc(C)c1C[C@H](N)C(=O)O; dPen = CC(C)(S)[C@@H](N)C(=O)O; Pen = CC(C)(S)[C@H](N)C(=O)O; Sar = CNCC(=O)O

Key:
Mu-type opioid receptor [1] = biological target: Mu-type opioid receptor (Cavia porcellus, UniProt P97266); assay: (§1) Antagonist activity against mu opioid receptor in guinea pig ileum assessed as effect on TAPP-induced response; assay type: functional, tissue-based
Mu-type opioid receptor (Cavia porcellus, UniProt P97266), sequence (P97266 whole entry): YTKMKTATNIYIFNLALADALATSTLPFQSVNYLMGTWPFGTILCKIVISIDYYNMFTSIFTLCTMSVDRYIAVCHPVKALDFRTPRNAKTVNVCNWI
In short: (§2)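 Isolated tissue bioassays: mu and kappa antagonism measured in guinea pig ileum, delta antagonism in mouse vas deferens. Antagonist potency expressed as Ke (nM).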

[2] = biological target: Mu-type opioid receptor (Cavia porcellus) (UniProt P97266); assay: as §1; assay type: functional, tissue-based; in short: as §2
Mu-type opioid receptor (Cavia porcellus), sequence (P97266 whole entry): as above

[3] = biological target: Kappa-type opioid receptor (Cavia porcellus) (UniProt P41144); assay: Antagonist activity against kappa opioid receptor in guinea pig ileum assessed as effect on U50488-induced response; assay type: functional, tissue-based; in short: as §2
Kappa-type opioid receptor (Cavia porcellus), sequence (P41144 whole entry): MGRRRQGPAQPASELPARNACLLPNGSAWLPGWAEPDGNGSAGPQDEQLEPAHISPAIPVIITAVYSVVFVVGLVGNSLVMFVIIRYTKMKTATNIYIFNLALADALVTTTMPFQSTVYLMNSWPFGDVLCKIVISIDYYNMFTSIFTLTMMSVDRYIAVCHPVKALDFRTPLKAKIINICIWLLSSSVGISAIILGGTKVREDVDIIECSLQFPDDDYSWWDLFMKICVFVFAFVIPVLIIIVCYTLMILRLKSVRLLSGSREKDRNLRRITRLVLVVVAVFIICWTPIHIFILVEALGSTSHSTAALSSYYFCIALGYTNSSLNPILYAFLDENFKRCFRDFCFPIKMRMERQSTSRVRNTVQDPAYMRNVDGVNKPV

[4] = biological target: Delta-type opioid receptor (Mus musculus) (UniProt P32300); assay: (§3) Antagonist activity against delta opioid receptor in mouse vas deference assessed as effect on DPDPE-induced response; assay type: functional; in short: as §2
Delta-type opioid receptor (Mus musculus), sequence (P32300 whole entry): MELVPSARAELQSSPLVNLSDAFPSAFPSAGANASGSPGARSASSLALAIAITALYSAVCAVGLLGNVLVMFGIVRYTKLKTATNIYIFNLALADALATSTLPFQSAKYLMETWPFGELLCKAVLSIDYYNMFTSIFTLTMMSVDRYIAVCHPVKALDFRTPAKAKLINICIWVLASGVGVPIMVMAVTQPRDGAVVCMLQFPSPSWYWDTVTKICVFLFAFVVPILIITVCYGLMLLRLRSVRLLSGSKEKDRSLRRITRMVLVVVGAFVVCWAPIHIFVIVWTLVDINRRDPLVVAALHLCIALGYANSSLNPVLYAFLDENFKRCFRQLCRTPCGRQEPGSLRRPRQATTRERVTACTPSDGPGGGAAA

[5] = biological target: Kappa-type opioid receptor (Cavia porcellus, UniProt P41144); assay: Displacement of [3H]U69593 from kappa opioid receptor in guinea pig brain membrane; assay type: cell membranes
Kappa-type opioid receptor, sequence (P41144 whole entry): as the sequence (P41144 whole entry) above

Mu-type opioid receptor [6] = biological target: Mu-type opioid receptor (Rattus norvegicus, UniProt P33535); assay: Displacement of [3H]DAMGO from mu opioid receptor in rat brain membrane; assay type: cell membranes
Mu-type opioid receptor (Rattus norvegicus, UniProt P33535), sequence (P33535 whole entry): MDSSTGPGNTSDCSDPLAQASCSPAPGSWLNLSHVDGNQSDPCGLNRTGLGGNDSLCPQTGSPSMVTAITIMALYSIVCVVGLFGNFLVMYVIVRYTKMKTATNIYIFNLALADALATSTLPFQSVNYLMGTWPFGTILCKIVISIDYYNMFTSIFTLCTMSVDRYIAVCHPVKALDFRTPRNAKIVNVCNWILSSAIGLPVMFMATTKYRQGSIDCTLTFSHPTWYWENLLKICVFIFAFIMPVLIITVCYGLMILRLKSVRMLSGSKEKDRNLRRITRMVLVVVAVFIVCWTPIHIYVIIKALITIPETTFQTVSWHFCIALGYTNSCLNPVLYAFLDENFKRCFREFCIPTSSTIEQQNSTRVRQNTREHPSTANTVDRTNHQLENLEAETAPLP
In short: (§4)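 Opioid receptor binding in rat brain membrane preparations. Affinity expressed as Ki (nM).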

[7] = biological target: Delta-type opioid receptor (Rattus norvegicus, UniProt P33533); assay: Displacement of [3H]DSLET from delta opioid receptor in rat brain membrane; assay type: cell membranes; in short: as §4
Delta-type opioid receptor (Rattus norvegicus, UniProt P33533), sequence (P33533 whole entry): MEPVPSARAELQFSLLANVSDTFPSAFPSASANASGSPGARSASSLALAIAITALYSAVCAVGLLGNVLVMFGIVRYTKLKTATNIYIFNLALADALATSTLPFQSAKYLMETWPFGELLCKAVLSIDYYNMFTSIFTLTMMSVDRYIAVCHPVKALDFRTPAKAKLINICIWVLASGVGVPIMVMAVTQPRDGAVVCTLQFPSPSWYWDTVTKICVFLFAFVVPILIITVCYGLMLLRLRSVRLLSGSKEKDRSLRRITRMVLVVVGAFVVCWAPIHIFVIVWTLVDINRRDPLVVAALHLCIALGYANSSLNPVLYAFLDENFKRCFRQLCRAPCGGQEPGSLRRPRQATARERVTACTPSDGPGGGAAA

[8] = biological target: Delta-type opioid receptor (Mus musculus, UniProt P32300); assay: as §3; assay type: functional; in short: as §2
Delta-type opioid receptor (Mus musculus, UniProt P32300), sequence (P32300 whole entry): as the sequence (P32300 whole entry) above

| Structure (SMILES) | Ki (Mu-type opioid receptor [1]) | Ke [2] | Ke [3] | Ke [4] | Ki [5] | other results |
| --- | --- | --- | --- | --- | --- | --- |
| Cc1cc(O)cc(C)c1C[C@H](N)C(=O)N1CCC[C@H]1C(=O)N[C@@H](Cc1ccccc1)C(=O)N[C@H](Cc1ccc2ccccc2c1)C(N)=O [ANTANAL-2] (H-[Dmt]PF[d2Nal]-NH2) | 1.52 nM |  |  |  |  |  |
| Cc1cc(O)cc(C)c1C[C@H](C)C(=O)N[C@@H]1CSSC[C@H](C(N)=O)NC(=O)[C@H](Cc2ccc([N+](=O)[O-])cc2)NC(=O)CNC1=O |  | 1.48 nM | 6.41 nM | 3.48 nM | 92.8 nM |  |
| Cc1cc(O)cc(C)c1C[C@H](N)C(=O)N1CCC[C@H]1C(=O)N[C@@H](Cc1c[nH]c2ccccc12)C(=O)N[C@H](Cc1ccc2ccccc2c1)C(N)=O [ANTANAL-1] (H-[Dmt]PW[d2Nal]-NH2) | 2.38 nM |  |  |  |  |  |
| CC[C@H](C)[C@H](NC(=O)[C@H](CCCNC(=N)N)NC(=O)[C@H](CCCNC(=N)N)NC(=O)[C@H](CC(C)C)NC(=O)[C@H](Cc1ccccc1)NC(=O)CNC(=O)CNC(=O)[C@@H](C)Cc1c(C)cc(C(N)=O)cc1C)C(=O)N[C@@H](CCCNC(=N)N)C(=O)N1CCC[C@H]1C(=O)N[C@@H](CCCCN)C(N)=O |  | 401 nM | 5.96 nM | 843 nM | 26 nM | Ki (Mu-type opioid receptor [6]): 29.6 nM; Ki [7]: 27.2 nM |
| Cc1cc(O)cc(C)c1C[C@H](N)C(=O)N(C)CC(=O)N[C@@H](Cc1ccccc1)C(=O)N[C@H](Cc1ccc2ccccc2c1)C(N)=O (H-[Dmt][Sar]F[d2Nal]-NH2) |  | 2.34 nM |  | 305 nM |  |  |
| Cc1cc(C(N)=O)cc(C)c1C[C@H](C)C(=O)N[C@H]1C(=O)NCC(=O)N[C@@H](Cc2ccc(F)cc2)C(=O)N[C@H](C(=O)N[C@@H](Cc2ccccc2)C(=O)O)C(C)(C)SSC1(C)C (X1-[dPen]G[Phe(4-F)][Pen]F-OH; disulfide 1-4) |  | 1170 nM | 9980 nM | 0.326 nM |  |  |
| Cc1cc(O)cc(C)c1CCC(=O)N[C@@H]1CCCCNC(=O)NC[C@@H](C(N)=O)NC(=O)[C@H](Cc2ccccc2)NC(=O)CNC1=O | 15.5 nM |  |  |  |  | Ki [8]: 273 nM |
| C[C@@H](O)[C@H](NC(=O)[C@H]1NC(=O)[C@H]([C@@H](C)O)NC(=O)[C@H](CCCN)NC(=O)[C@@H](Cc2c[nH]c3ccccc23)NC(=O)[C@H](Cc2ccc(O)cc2)NC(=O)[C@@H](NC(=O)[C@H](N)Cc2ccccc2)CSSC1(C)C)C(N)=O |  |  |  |  |  | IC50 (Mu-type opioid receptor [1]): 2.8 nM |
| Cc1cc(O)cc(C)c1C[C@H](C)C(=O)N[C@H]1C(=O)NCC(=O)N[C@@H](Cc2ccc(F)cc2)C(=O)N[C@H](C(=O)N[C@@H](Cc2ccccc2)C(=O)O)C(C)(C)SSC1(C)C |  | 668 nM | 4370 nM | 0.785 nM | 3710 nM | Ki (Mu-type opioid receptor [6]): 406 nM; Ki [7]: 2.32 nM |
| Cc1cc(C(N)=O)cc(C)c1C[C@H](C)C(=O)N[C@@H]1CSSC[C@H](C(N)=O)NC(=O)[C@H](Cc2ccc([N+](=O)[O-])cc2)NC(=O)CNC1=O (X1-[dC]G[Phe(4-NO2)][dC]-NH2; disulfide 1-4) |  | 1.24 nM | 18.9 nM | 9.78 nM |  |  |
